Calls of active or inactive are those of the source. The rule behind the calls is not given here.
Legend:
[1] = Drug uptake in Sprague-Dawley rat brain at 10 mg/kg, po measured after 120 mins by LC-MS/MS analysis; assay type: ADME, organism-based; settings: read-out: Drug uptake
Summary of the method: (§1)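 Sprague-Dawley rats (n = 3 per time point) were given 10 mg/kg p.o. Total plasma concentrations were taken at 15, 30, 60 and 120 min. Brain levels of the dosed ligand and of the carboxylic acid metabolite were taken at 60 or 120 min.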

Liver [2] = assay: Metabolic stability in rat liver microsomes assessed as compound remaining at 4 uM measured after 30 mins in presence of NADPH by LC-MS/MS analysis; assay type: ADME, microsome; settings: 0.5 h
Summary of the method: (§2)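 Human, mouse or rat liver microsomes were incubated with compound at 4 μM final for 30 min at 37 °C (n = 1). Percent of parent remaining was quantified by LC-MS/MS.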

[3] = target: T1, GABA-A receptor; alpha-3/beta-3/gamma-2 (Homo sapiens, UniProt P18507+P28472+P34903); assay: Binding affinity to human GABAA alpha3beta3gamma2 receptor expressed in HEK293 cells assessed as GABA-induced membrane potential change preincubated for 3 mins followed by addition of GABA measured after 3 mins by FLIPR assay; assay type: cell-based
T1 sequence (P18507 whole entry): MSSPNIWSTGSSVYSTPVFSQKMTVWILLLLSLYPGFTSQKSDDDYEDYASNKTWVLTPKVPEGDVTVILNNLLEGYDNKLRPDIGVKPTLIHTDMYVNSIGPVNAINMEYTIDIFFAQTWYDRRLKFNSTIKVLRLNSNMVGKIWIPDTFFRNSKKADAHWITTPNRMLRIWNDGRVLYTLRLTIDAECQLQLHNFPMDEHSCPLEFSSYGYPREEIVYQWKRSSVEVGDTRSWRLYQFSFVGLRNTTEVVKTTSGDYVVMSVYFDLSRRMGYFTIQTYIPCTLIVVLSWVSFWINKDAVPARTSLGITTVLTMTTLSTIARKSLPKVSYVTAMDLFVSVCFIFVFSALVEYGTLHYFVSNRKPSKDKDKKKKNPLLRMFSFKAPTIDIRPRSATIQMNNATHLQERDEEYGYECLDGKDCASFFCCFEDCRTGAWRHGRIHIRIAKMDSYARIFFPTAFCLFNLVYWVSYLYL
T1 sequence (P28472 whole entry): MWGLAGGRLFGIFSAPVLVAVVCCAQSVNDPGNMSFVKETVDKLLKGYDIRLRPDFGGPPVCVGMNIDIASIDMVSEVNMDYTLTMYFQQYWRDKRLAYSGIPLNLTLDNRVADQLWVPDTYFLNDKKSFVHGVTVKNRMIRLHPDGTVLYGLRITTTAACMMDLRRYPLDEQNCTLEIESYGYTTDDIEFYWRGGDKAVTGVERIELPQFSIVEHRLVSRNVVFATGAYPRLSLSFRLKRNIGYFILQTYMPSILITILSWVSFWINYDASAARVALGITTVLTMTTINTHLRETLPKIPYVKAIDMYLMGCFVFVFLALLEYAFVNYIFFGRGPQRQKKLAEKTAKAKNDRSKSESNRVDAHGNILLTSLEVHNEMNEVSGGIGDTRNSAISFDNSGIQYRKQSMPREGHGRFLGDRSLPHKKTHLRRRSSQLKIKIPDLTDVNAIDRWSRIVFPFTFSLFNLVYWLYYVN
T1 sequence (P34903 whole entry): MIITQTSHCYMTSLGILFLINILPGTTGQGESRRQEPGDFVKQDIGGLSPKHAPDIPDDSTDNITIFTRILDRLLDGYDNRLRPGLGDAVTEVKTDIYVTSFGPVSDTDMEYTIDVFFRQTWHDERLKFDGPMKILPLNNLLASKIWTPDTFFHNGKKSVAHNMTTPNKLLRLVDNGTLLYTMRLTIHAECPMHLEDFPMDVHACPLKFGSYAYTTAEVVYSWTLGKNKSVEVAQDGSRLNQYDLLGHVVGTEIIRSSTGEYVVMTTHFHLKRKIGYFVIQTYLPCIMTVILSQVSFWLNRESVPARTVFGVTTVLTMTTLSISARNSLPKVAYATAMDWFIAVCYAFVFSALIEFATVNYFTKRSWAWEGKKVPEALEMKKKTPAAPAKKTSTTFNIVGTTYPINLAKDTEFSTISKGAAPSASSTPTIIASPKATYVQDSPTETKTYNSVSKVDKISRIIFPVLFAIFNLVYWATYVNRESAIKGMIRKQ
Summary of the method: (§3)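 Stably transfected HEK293T cells expressing α1β3γ2 (n = 2) or α3β3γ2 (n = 1) GABAARs. Membrane potential was read as fluorescence changes on a FLIPR Tetra, and EC50 was derived.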

[4] = Total plasma concentration in Sprague-Dawley rat at 10 mg/kg, po measured after 15 mins by LC-MS/MS analysis; assay type: ADME, organism-based; summary of the method: as §1
Mus musculus [5] = assay: Toxicity in Swiss mouse assessed as change in motor coordination by measuring number of falls from the rotating rod at 30 mg/kg, ip administered 30 mins prior to testing measured for 2 mins by rotarod test relative to control; assay type: organism-based; settings: in vivo
Summary of the method: (§4)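 The same mice used for marble burying were placed on a rotarod at 4 r.p.m. for 2 min. No fall was scored success, one fall partial, and two falls failure.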

[6] = target: T2, GABA-A receptor; alpha-1/beta-3/gamma-2 (Homo sapiens, UniProt P14867+P18507+P28472); assay: Binding affinity to human GABAA alpha1beta3gamma2 receptor expressed in HEK293 cells assessed as GABA-induced membrane potential change preincubated for 3 mins followed by addition of GABA measured after 3 mins by FLIPR assay; assay type: cell-based; summary of the method: as §3
T2 sequence (P14867 whole entry): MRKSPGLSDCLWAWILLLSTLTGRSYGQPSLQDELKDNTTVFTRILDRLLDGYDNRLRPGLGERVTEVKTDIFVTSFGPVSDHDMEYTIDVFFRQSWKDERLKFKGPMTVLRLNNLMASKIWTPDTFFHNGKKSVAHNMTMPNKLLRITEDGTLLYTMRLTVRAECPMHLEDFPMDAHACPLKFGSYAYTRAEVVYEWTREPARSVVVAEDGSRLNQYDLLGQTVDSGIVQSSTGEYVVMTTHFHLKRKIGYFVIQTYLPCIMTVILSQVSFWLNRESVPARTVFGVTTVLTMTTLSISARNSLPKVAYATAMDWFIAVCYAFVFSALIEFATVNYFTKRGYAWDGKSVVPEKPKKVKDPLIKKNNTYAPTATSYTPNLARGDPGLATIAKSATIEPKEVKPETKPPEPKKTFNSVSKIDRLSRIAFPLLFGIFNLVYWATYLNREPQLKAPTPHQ
T2 sequence (P18507 whole entry): T1 sequence (P18507 whole entry)
T2 sequence (P28472 whole entry): T1 sequence (P28472 whole entry)

[7] = Total plasma concentration in Sprague-Dawley rat at 10 mg/kg, po measured after 120 mins by LC-MS/MS analysis; assay type: ADME, organism-based; summary of the method: as §1
Liver [8] = assay: Metabolic stability in mouse liver microsomes assessed as compound remaining at 4 uM measured after 30 mins in presence of NADPH by LC-MS/MS analysis; assay type: ADME, microsome; settings: 0.5 h; summary of the method: as §2
[9] = Total plasma concentration in Sprague-Dawley rat at 10 mg/kg, po measured after 30 mins by LC-MS/MS analysis; assay type: ADME, organism-based; summary of the method: as §1
[10] = Total plasma concentration in Sprague-Dawley rat at 10 mg/kg, po measured after 60 mins by LC-MS/MS analysis; assay type: ADME, organism-based; summary of the method: as §1
Brain = assay: Drug metabolism in Sprague-Dawley rat brain assessed as (E)-8-ethynyl-6-(pyridin-2-yl)-4H-benzo[f]imidazo[1,5-a][1,4]diazepine-3-carboxylic acid formation at 10 mg/kg, po measured after 120 mins by LC-MS/MS analysis; assay type: ADME, organism-based; settings: in vivo, 2 h; summary of the method: as §1
Liver [11] = assay: Metabolic stability in human liver microsomes assessed as compound remaining at 4 uM measured after 30 mins in presence of NADPH by LC-MS/MS analysis; assay type: ADME, microsome; settings: 0.5 h; summary of the method: as §2
Mus musculus [12] = assay: Anxiolytic-like activity in Swiss Webster mouse marble burying model of anxiety assessed as suppression of marble burying activity at 30 mg/kg, ip administered 30 mins prior to test relative to vehicle-control; assay type: functional, organism-based
Summary of the method: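 Male NIH Swiss Webster mice (n = 10) received vehicle or compound at 10 or 30 mg/kg i.p. 30 min before marble burying testing. Sedation-like behaviour was noted by observation. Analysis was ANOVA with Dunnett's test vs vehicle.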

Mus musculus [13] = assay: Toxicity in Swiss mouse assessed as change in motor coordination by measuring number of falls from the rotating rod at 10 mg/kg, ip administered 30 mins prior to testing measured for 2 mins by rotarod test relative to control; assay type: organism-based; settings: in vivo; summary of the method: as §4
[14] = Cytotoxicity against HEK293T cells assessed as viable cells measured after 18 hrs by CellTiter-Glo assay; assay type: cell-based, HEK-293T; settings: human, read-out: LD50
Summary of the method: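 HEK293T cells were exposed to compound for 18 h (n = 4). Viable cells were quantified with CellTiter-Glo, and LD50 was derived.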

| Compound | concentration at 2 h [1] | Stability (Liver [2]) | EC50 [3] | concentration at 0.25 h [4] | Activity (Mus musculus [5]) | EC50 [6] | concentration at 2 h [7] | Stability (Liver [8]) | concentration at 0.5 h [9] | concentration at 1 h [10] | Drug metabolism (Brain) | Stability (Liver [11]) | Activity (Mus musculus [12]) | Activity (Mus musculus [13]) | CC50 at 18 h [14] |
| --- | --- | --- | --- | --- | --- | --- | --- | --- | --- | --- | --- | --- | --- | --- | --- |
| C#Cc1ccc2c(c1)C(c1ccccn1)=NCc1c(C(=O)O)ncn1-2 | < 12.2 nM | 99% | 0.47 µM | 248 nM | Toxic | > 20 µM | 37.5 nM | 93% | 293 nM | 161 nM | < 12.2 nM | 96% |  |  |  |
| [2H]C([2H])(C)OC(=O)c1ncn2c1CN=C(c1ccccn1)c1cc(C#C)ccc1-2 | < 12.2 nM | 77% |  | < 12.2 nM | Toxic |  | < 12.2 nM | 63% | < 12.2 nM | < 12.2 nM | < 12.2 nM | 95% |  |  |  |
| C#Cc1ccc2c(c1)C(c1ccccc1)=NCc1c(-c3cnco3)ncn1-2 |  | 72% | 0.321 µM |  | Toxic | > 20 µM |  | 73% |  |  |  | 74% | Active | Toxic | 66.8 µM |
| C#Cc1ccc2c(c1)C(c1ccccn1)=NCc1c(-c3nc(C)no3)ncn1-2 |  | 93% | 5.15 µM |  | Toxic | > 20 µM |  | 85% |  |  |  | 81% | Active | Non-Toxic | > 100 µM |
| C#Cc1ccc2c(c1)C(c1ccccc1)=NCc1c(C(=O)OCC)ncn1-2 |  | 36% |  |  | Toxic |  |  | 6.3% |  |  |  | 35% |  |  |  |
| C#Cc1ccc2c(c1)C(c1ccccc1F)=NCc1c(C(=O)OCC)ncn1-2 |  | 0.5% | 0.029 µM |  | Toxic | > 20 µM |  | 6.1% |  |  |  | 6.1% |  |  |  |
| C#Cc1ccc2c(c1)C(c1ccccc1F)=NCc1c(-c3cnco3)ncn1-2 |  | 68% | 0.011 µM |  | Toxic | > 20 µM |  | 78% |  |  |  | 78% | Active | Non-Toxic | 61.5 µM |
